Measurements reported in article PMC355911 (Journal of Insect Science, 2002).

Tests used:
DmEcR/DmUSP = target: T1, DmEcR/DmUSP (Drosophila melanogaster, UniProt P34021); test: UV-irradiation of receptor complex with ligand, then [3H]ponasterone A binding; conditions: ligand 100 nM, 350 nm for 20 min, [3H]ponA 2.55 nM
T1 sequence (P34021 1-878): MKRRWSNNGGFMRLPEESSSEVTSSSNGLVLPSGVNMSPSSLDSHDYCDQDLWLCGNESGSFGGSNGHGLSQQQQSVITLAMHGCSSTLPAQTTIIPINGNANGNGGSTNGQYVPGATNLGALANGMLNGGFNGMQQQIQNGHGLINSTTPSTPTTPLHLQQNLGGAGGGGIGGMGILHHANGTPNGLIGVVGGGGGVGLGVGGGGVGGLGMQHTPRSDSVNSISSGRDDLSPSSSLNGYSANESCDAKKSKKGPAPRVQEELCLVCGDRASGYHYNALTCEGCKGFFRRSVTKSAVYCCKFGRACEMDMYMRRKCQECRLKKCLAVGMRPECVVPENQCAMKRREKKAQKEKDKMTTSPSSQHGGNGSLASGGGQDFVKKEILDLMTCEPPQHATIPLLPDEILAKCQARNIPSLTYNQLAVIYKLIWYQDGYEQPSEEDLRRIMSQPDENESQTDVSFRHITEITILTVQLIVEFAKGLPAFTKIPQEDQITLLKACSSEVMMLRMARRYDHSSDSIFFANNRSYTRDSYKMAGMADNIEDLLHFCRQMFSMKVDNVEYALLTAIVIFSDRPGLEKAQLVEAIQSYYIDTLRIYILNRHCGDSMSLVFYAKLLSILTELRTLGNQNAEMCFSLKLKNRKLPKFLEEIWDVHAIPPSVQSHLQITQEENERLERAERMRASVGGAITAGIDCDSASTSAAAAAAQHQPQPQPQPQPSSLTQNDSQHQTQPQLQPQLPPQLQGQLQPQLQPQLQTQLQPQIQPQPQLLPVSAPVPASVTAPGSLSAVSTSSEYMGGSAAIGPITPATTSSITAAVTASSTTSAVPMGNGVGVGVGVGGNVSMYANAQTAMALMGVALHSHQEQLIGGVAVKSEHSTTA
T1 sequence (P20153 1-508 partner): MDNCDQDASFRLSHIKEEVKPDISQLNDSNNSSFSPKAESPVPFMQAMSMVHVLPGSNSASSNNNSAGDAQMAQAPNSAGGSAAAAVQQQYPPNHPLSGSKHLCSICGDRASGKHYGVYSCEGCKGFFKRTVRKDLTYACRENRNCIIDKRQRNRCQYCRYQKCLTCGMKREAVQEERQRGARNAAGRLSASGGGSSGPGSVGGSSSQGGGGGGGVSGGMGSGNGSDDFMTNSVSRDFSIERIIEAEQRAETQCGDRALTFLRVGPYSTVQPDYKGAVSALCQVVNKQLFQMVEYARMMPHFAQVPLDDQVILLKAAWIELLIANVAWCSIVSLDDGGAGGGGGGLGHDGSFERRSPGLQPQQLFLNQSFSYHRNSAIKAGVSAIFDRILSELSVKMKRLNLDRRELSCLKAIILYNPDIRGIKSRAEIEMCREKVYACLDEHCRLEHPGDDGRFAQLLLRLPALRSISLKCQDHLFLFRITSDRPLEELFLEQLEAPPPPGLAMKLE
Summary of the method: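 Crude extracts of bacterially expressed DmEcR/DmUSP were incubated with 100 nM ligand at 7°C for 16 h to equilibrium. Samples were irradiated in quartz tubes on a merry-go-round at 350 nm for 20 min, with non-irradiated controls. Unbound steroid was stripped with fatty-acid-free BSA plus dextran-coated charcoal (10 mM Tris/HCl, pH 7.2), 5 min ice-cold, then spun at 13,000 × g. Supernatant was equilibrated with 2.55 nM [3H]ponA at 7°C, DCC-stripped again, and scintillation-counted. Duplicates.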

CfEcR/CfUSP = target: T2, CfEcR/CfUSP (Choristoneura fumiferana, UniProt O77255); test: UV-irradiation of receptor complex with ligand, then [3H]ponasterone A binding; conditions: ligand 100 nM, 350 nm for 20 min, [3H]ponA 2.55 nM
T2 sequence (O77255 1-541): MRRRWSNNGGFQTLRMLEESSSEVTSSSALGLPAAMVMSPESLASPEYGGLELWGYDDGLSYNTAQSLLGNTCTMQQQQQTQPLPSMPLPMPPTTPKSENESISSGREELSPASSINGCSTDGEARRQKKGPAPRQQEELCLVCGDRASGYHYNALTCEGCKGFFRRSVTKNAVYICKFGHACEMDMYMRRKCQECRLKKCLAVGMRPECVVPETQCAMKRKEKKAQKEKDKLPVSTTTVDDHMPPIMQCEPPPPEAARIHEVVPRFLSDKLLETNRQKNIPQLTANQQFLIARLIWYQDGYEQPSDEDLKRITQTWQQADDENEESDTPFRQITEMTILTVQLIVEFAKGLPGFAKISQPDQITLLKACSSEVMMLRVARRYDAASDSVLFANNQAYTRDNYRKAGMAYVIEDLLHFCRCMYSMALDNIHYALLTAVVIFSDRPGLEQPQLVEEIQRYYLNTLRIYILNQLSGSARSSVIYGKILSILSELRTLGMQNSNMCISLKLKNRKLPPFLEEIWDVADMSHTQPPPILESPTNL
T2 sequence (O76202 1-472 partner): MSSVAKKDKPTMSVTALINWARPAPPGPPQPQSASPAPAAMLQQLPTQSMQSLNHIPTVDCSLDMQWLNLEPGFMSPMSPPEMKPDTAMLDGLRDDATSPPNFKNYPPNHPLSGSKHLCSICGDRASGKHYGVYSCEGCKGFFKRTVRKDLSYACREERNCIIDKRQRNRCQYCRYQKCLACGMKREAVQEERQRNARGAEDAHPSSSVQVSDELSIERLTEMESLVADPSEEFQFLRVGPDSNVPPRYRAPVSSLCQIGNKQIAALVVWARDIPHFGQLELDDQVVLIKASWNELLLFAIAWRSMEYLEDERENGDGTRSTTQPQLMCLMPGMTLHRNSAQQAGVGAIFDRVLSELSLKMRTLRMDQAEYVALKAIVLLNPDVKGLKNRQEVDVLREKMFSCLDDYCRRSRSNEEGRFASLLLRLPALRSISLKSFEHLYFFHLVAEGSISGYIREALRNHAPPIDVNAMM

| Compound | binding capacity for [3H]ponasterone A after irradiation with ligand (in words) (DmEcR/DmUSP; listed as 20E) | binding capacity for [3H]ponasterone A after irradiation with ligand (in words) (CfEcR/CfUSP; listed as 20E) | binding capacity for [3H]ponasterone A after irradiation with ligand (in words) (DmEcR/DmUSP) | binding capacity for [3H]ponasterone A after irradiation with ligand (in words) (CfEcR/CfUSP) |
| --- | --- | --- | --- | --- |
| CC(C)(O)CC[C@@H](O)[C@](C)(O)[C@H]1CC[C@@]2(O)C3=CC(=O)[C@@H]4C[C@@H](O)[C@@H](O)C[C@]4(C)[C@H]3CC[C@]12C [compound 1, 20-hydroxyecdysone] | no blocking | no blocking | – | – |
| CC(C)CC[C@@H](O)[C@](C)(O)[C@H]1CC[C@@]2(O)C3=CC(=O)[C@@H]4C[C@@H](O)[C@@H](O)C[C@]4(C)C3=CC[C@]12C [compound 5, dacryhainansterone] | – | – | significantly reduced | significantly reduced |
